# Test results: ChEMBL document CHEMBL5303300, “EUbOPEN Chemogenomics Library - Multiplex” (2023)
# Where “and” joins values, the source holds several entries; their conditions need not be identical. Equal entries are not always repeated.
# Test system: U2OS
# Assay: Multiplex assay against U2OS
# Type: toxicity, cell-based
# Settings: human, number of replicates 2
# Method in brief: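 Imaging took place on a CQ1 microscope at 37°C and 5% CO2 once compound had been added to live cells stained at seeding with Hoechst33342, BioTracker Green Microtubule Cytoskeleton Dye, MitoTracker Red and Annexin V Alexa Fluor 680. CellPathfinder machine-learning gating classed cells as Hoechst high-intensity objects or normal cells, classed normal cells as having healthy, pyknosed or fragmented nuclei, and classed pyknosed cells as mitotic or apoptotic. Tubulin, mitochondrial-mass and membrane-permeability phenotypes are per cents of the healthy-nucleus cells.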
# [1] = 12 h, 1 µM, compound concentration 1 uM
# [2] = 12 h, 10 µM, compound concentration 10 uM
# [3] = 24 h, 1 µM, compound concentration 1 uM
# [4] = 24 h, 10 µM, compound concentration 10 uM
# [5] = 48 h, 1 µM, compound concentration 1 uM
# [6] = 48 h, 10 µM, compound concentration 10 uM
# [7] = 12 h, 0 µM, compound concentration 0 uM
# [8] = 24 h, 0 µM, compound concentration 0 uM
# [9] = 48 h, 0 µM, compound concentration 0 uM
compound,measurement,setting,value
CC(C)NC(=O)[C@H]1CCC[C@H]1Nc1nc(Nc2ccc(C(=O)N(C)C3CCN(C)CC3)cc2)ncc1Cl,Population Apoptotic (%),[1],75% and 60%
same,Population Fragmented Nuclei (%),[1],17% and 6%
same,Population Healthy Nuclei (%),[1],72% and 81%
same,Population Hoechst High Intensity Objects (%),[1],0%
same,Population Membrane Permeable-Phenotype (%),[1],0% and 2%
same,Population Mitochondria Different-Phenotype (%),[1],0%
same,Population Mitotic Cells (%),[1],25% and 40%
same,Population Normal (%),[1],100% and 99%
same,Population Pyknosed Nuclei (%),[1],10% and 12%
same,Population Tubulin-Different-Phenotype (%),[1],65% and 57%
same,Population Apoptotic (%),[2],100% and 69%
same,Population Healthy Nuclei (%),[2],65% and 73%
same,Population Hoechst High Intensity Objects (%),[2],0%
same,Population Membrane Permeable-Phenotype (%),[2],13% and 18%
same,Population Mitochondria Different-Phenotype (%),[2],0% and 15%
same,Population Normal (%),[2],100%
same,Population Pyknosed Nuclei (%),[2],8% and 20%
same,Population Tubulin-Different-Phenotype (%),[2],40% and 36%
same,Population Apoptotic (%),[3],42% and 87%
same,Population Fragmented Nuclei (%),[3],8% and 3%
same,Population Healthy Nuclei (%),[3],70% and 83%
same,Population Hoechst High Intensity Objects (%),[3],0%
same,Population Membrane Permeable-Phenotype (%),[3],4% and 1%
same,Population Mitochondria Different-Phenotype (%),[3],0%
same,Population Normal (%),[3],100%
same,Population Pyknosed Nuclei (%),[3],20% and 12%
same,Population Tubulin-Different-Phenotype (%),[3],58% and 61%
same,Population Apoptotic (%),[4],75% and 82%
same,Population Healthy Nuclei (%),[4],43% and 65%
same,Population Hoechst High Intensity Objects (%),[4],0%
same,Population Membrane Permeable-Phenotype (%),[4],15% and 13%
same,Population Mitochondria Different-Phenotype (%),[4],46% and 31%
same,Population Mitotic Cells (%),[4],25% and 17%
same,Population Normal (%),[4],100%
same,Population Pyknosed Nuclei (%),[4],13% and 28%
same,Population Tubulin-Different-Phenotype (%),[4],53% and 45%
same,Population Apoptotic (%),[5],72% and 90%
same,Population Fragmented Nuclei (%),[5],10% and 18%
same,Population Healthy Nuclei (%),[5],64% and 58%
same,Population Hoechst High Intensity Objects (%),[5],0%
same,Population Membrane Permeable-Phenotype (%),[5],5% and 0%
same,Population Mitochondria Different-Phenotype (%),[5],0%
same,Population Mitotic Cells (%),[5],27% and 10%
same,Population Normal (%),[5],99% and 100%
same,Population Pyknosed Nuclei (%),[5],24% and 23%
same,Population Tubulin-Different-Phenotype (%),[5],68% and 48%
same,Population Apoptotic (%),[6],90% and 89%
same,Population Hoechst High Intensity Objects (%),[6],0%
same,Population Membrane Permeable-Phenotype (%),[6],0% and 25%
same,Population Mitotic Cells (%),[6],10%
same,Population Normal (%),[6],100% and 99%
same,Population Pyknosed Nuclei (%),[6],38% and 51%
same,Population Tubulin-Different-Phenotype (%),[6],50% and 52%
COc1cc(C(N)=O)ccc1Nc1ncc2c(n1)N(CCC(C)C)[C@H](C)C(=O)N2C,Population Apoptotic (%),[7],42% and 75%
same,Population Healthy Nuclei (%),[7],45% and 69%
same,Population Hoechst High Intensity Objects (%),[7],0%
same,Population Membrane Permeable-Phenotype (%),[7],31% and 42%
same,Population Mitochondria Different-Phenotype (%),[7],15% and 27%
same,Population Mitotic Cells (%),[7],57% and 24%
same,Population Normal (%),[7],100%
same,Population Pyknosed Nuclei (%),[7],16% and 18%
same,Population Tubulin-Different-Phenotype (%),[7],78% and 56%
same,Population Apoptotic (%),[1],100% and 61%
same,Population Healthy Nuclei (%),[1],66% and 76%
same,Population Hoechst High Intensity Objects (%),[1],0%
same,Population Membrane Permeable-Phenotype (%),[1],7% and 1%
same,Population Normal (%),[1],100%
same,Population Pyknosed Nuclei (%),[1],4% and 14%
same,Population Tubulin-Different-Phenotype (%),[1],92% and 81%
same,Population Apoptotic (%),[8],100% and 89%
same,Population Fragmented Nuclei (%),[8],46% and 22%
same,Population Healthy Nuclei (%),[8],41% and 54%
same,Population Hoechst High Intensity Objects (%),[8],0%
same,Population Membrane Permeable-Phenotype (%),[8],76% and 33%
same,Population Mitochondria Different-Phenotype (%),[8],70% and 40%
same,Population Mitotic Cells (%),[8],0% and 10%
same,Population Normal (%),[8],100%
same,Population Pyknosed Nuclei (%),[8],12% and 23%
same,Population Tubulin-Different-Phenotype (%),[8],88% and 47%
same,Population Apoptotic (%),[3],66% and 94%
same,Population Healthy Nuclei (%),[3],32% and 73%
same,Population Hoechst High Intensity Objects (%),[3],0%
same,Population Normal (%),[3],100%
same,Population Pyknosed Nuclei (%),[3],12% and 8%
same,Population Tubulin-Different-Phenotype (%),[3],87% and 85%
same,Population Apoptotic (%),[9],75% and 95%
same,Population Fragmented Nuclei (%),[9],57% and 39%
same,Population Healthy Nuclei (%),[9],34% and 30%
same,Population Hoechst High Intensity Objects (%),[9],0%
same,Population Membrane Permeable-Phenotype (%),[9],82% and 72%
same,Population Mitochondria Different-Phenotype (%),[9],70%
same,Population Normal (%),[9],100%
same,Population Tubulin-Different-Phenotype (%),[9],76% and 82%
same,Population Apoptotic (%),[5],100% and 84%
same,Population Fragmented Nuclei (%),[5],61% and 25%
same,Population Hoechst High Intensity Objects (%),[5],0%
same,Population Mitotic Cells (%),[5],0% and 15%
same,Population Normal (%),[5],100%
same,Population Pyknosed Nuclei (%),[5],17% and 12%
same,Population Tubulin-Different-Phenotype (%),[5],100% and 93%
c1ccc2c(-c3coc4cc(-c5ccc(N6CCNCC6)cc5)cnc34)ccnc2c1,Population Healthy Nuclei (%),[1],82% and 84%
same,Population Mitochondria Different-Phenotype (%),[1],0% and 2%
same,Population Normal (%),[1],100%
same,Population Pyknosed Nuclei (%),[1],0% and 10%
same,Population Tubulin-Different-Phenotype (%),[1],84% and 81%
same,Population Apoptotic (%),[2],93% and 90%
same,Population Healthy Nuclei (%),[2],0% and 6%
same,Population Mitochondria Different-Phenotype (%),[2],100% and 75%
same,Population Mitotic Cells (%),[2],6% and 10%
same,Population Normal (%),[2],100% and 98%
same,Population Pyknosed Nuclei (%),[2],95% and 60%
same,Population Tubulin-Different-Phenotype (%),[2],100%
same,Total Cell Count,[2],163 and 67
same,Population Apoptotic (%),[3],100% and 76%
same,Population Healthy Nuclei (%),[3],91% and 82%
same,Population Mitochondria Different-Phenotype (%),[3],0%
same,Population Mitotic Cells (%),[3],0% and 23%
same,Population Normal (%),[3],100%
same,Population Pyknosed Nuclei (%),[3],2% and 10%
same,Population Tubulin-Different-Phenotype (%),[3],81% and 82%
same,Population Apoptotic (%),[4],92% and 87%
same,Population Healthy Nuclei (%),[4],0% and 4%
same,Population Mitotic Cells (%),[4],7% and 12%
same,Population Normal (%),[4],98% and 97%
same,Population Pyknosed Nuclei (%),[4],93% and 56%
same,Population Tubulin-Different-Phenotype (%),[4],100% and 66%
same,Total Cell Count,[4],160 and 71
same,Population Apoptotic (%),[5],75%
same,Population Healthy Nuclei (%),[5],83% and 84%
same,Population Mitochondria Different-Phenotype (%),[5],0%
same,Population Mitotic Cells (%),[5],25%
same,Population Normal (%),[5],100%
same,Population Pyknosed Nuclei (%),[5],6% and 10%
same,Population Tubulin-Different-Phenotype (%),[5],87%
same,Population Apoptotic (%),[6],91%
same,Population Healthy Nuclei (%),[6],8% and 1%
same,Population Mitotic Cells (%),[6],8%
same,Population Normal (%),[6],98%
same,Population Pyknosed Nuclei (%),[6],39% and 87%
same,Population Tubulin-Different-Phenotype (%),[6],57% and 100%
same,Total Cell Count,[6],87 and 164
CS(=O)(=O)c1ccc(C(=O)Nc2cccc(COc3cc(F)c(Br)cc3CN3CC[C@H](O)C3)c2)c(Cl)c1.O=CO,Population Apoptotic (%),[1],62% and 55%
same,Population Hoechst High Intensity Objects (%),[1],0%
same,Population Pyknosed Nuclei (%),[1],19% and 14%
same,Population Apoptotic (%),[2],66% and 54%
same,Population Healthy Nuclei (%),[2],36% and 74%
same,Population Hoechst High Intensity Objects (%),[2],0%
same,Population Pyknosed Nuclei (%),[2],20% and 16%
same,Total Cell Count,[2],90 and 192
same,Population Apoptotic (%),[3],50% and 66%
same,Population Healthy Nuclei (%),[3],56%
same,Population Hoechst High Intensity Objects (%),[3],0%
same,Population Pyknosed Nuclei (%),[3],20% and 10%
same,Population Apoptotic (%),[4],82% and 73%
same,Population Healthy Nuclei (%),[4],33%
same,Population Hoechst High Intensity Objects (%),[4],0%
same,Population Pyknosed Nuclei (%),[4],19% and 26%
same,Total Cell Count,[4],86 and 214
same,Population Apoptotic (%),[5],58% and 92%
same,Population Fragmented Nuclei (%),[5],22%
same,Population Healthy Nuclei (%),[5],58%
same,Population Hoechst High Intensity Objects (%),[5],0%
same,Population Pyknosed Nuclei (%),[5],19% and 10%
same,Population Apoptotic (%),[6],88% and 84%
same,Population Healthy Nuclei (%),[6],26%
same,Population Hoechst High Intensity Objects (%),[6],0%
same,Population Pyknosed Nuclei (%),[6],28%
